In ChEMBL document CHEMBL1667730, “Antibacterial and anti-inflammatory activities of 4-hydroxycordoin: potential therapeutic benefits” (J Nat Prod, 2011):
Converted amounts (≈) assume the structure as drawn. The source made the active and inactive calls. The rule behind the calls is not given here.

How the values were obtained:
Porphyromonas gingivalis [1] = assay: Antibacterial activity against Porphyromonas gingivalis ATCC 33277 after 24 hrs; format: functional
How it was run: (§1)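 Broth microdilution in THB-HK: 24 h cultures diluted to OD655 0.2, mixed 1:1 with compound (0–40 µg/mL, twofold steps from 0.63), 24 h at 37 °C anaerobic (N2-H2-CO2 80:10:10); growth by OD655 relative to untreated. MIC = lowest concentration with no growth; MBC from no-growth wells plated on THB-HK agar, 5 days anaerobic. Triplicate, two independent experiments.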

Fusobacterium nucleatum = assay: Antibacterial activity against Fusobacterium nucleatum ATCC 25586 after 24 hrs; format: functional; how it was run: as §1
Prevotella intermedia [2] = assay: Antibacterial activity against Prevotella intermedia ATCC 25611 after 24 hrs; format: functional; how it was run: as §1
Prevotella intermedia [3] = assay: Antibacterial activity against Prevotella intermedia ATCC 25611 assessed as reduction of bacterial growth at 1.25 ug/ml after 24 hrs; format: functional; set-up: scale not given: the % may be the effect or the level left; how it was run: as §1
Porphyromonas gingivalis [4] = assay: Antibacterial activity against 14C-labeled Porphyromonas gingivalis ATCC 33277 assessed as inhibition of adhesion to human GMSM-K cells after 30 mins by scintillation counting; format: functional, cell-based
How it was run: (§2)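 14C-amino acid-labelled (20 µCi/mL, 16 h, anaerobic) mid-log P. gingivalis washed in PBS pH 7.2, suspended to OD655 0.8 in prereduced PBS; mixed with compound (final 0, 0.2, 1, 5 µg/mL) and added to confluent GMSM-K monolayers for 30 min at 37 °C; unbound cells washed off, bound bacteria released with 0.5 M NaOH, scintillation counted. Triplicate, three independent assays, mean ± SD.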

Porphyromonas gingivalis [5] = assay: Antibacterial activity against 14C-labeled Porphyromonas gingivalis ATCC 33277 assessed as inhibition of adhesion to human GMSM-K cells at 0.2 ug/ml after 30 mins by scintillation counting; format: functional, cell-based; how it was run: as §2
Porphyromonas gingivalis [6] = assay: Antibacterial activity against 14C-labeled Porphyromonas gingivalis ATCC 33277 assessed as inhibition of adhesion to human GMSM-K cells at 1 ug/ml after 30 mins by scintillation counting relative to control; format: functional; details: ATCC 33277, GMSM-K, 0.5 h; how it was run: as §2
Porphyromonas gingivalis [7] = assay: Antibacterial activity against 14C-labeled Porphyromonas gingivalis ATCC 33277 assessed as inhibition of adhesion to human GMSM-K cells at 5 ug/ml after 30 mins by scintillation counting relative to control; format: functional; details: ATCC 33277, GMSM-K, 0.5 h; how it was run: as §2
U-937 [8] = assay: Antiinflammatory activity in human U937 cells assessed as inhibition of LPS-induced IL1-beta production at 5 ug/ml treated 2 hrs before LPS challenge measured after 24 hrs by ELISA; format: functional
How it was run: (§3)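 PMA-differentiated U937 macrophages (10 ng/mL PMA 48 h, then 24 h rest) at 1 × 10^6 cells/mL in RPMI with 1% FBS; compound (0, 0.2, 1, 5 µg/mL) for 2 h, then A. actinomycetemcomitans ATCC 29522 LPS (1 µg/mL final) for 24 h, 37 °C 5% CO2. Supernatant cytokines and MMP-9 by ELISA (A450, 550 correction). Triplicate, two experiments, t test.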

U-937 [9] = assay: Antiinflammatory activity in human U937 cells assessed as inhibition of LPS-induced IL-8 production at 5 ug/ml treated 2 hrs before LPS challenge measured after 24 hrs by ELISA; format: functional; how it was run: as §3
U-937 [10] = assay: Antiinflammatory activity in human U937 cells assessed as inhibition of LPS-induced TNFalpha production at 5 ug/ml treated 2 hrs before LPS challenge measured after 24 hrs by ELISA; format: functional; how it was run: as §3
U-937 [11] = assay: Antiinflammatory activity in human U937 cells assessed as inhibition of LPS-induced IL-6 production at 5 ug/ml treated 2 hrs before LPS challenge measured after 24 hrs by ELISA; format: functional; how it was run: as §3
U-937 [12] = assay: Antiinflammatory activity in human U937 cells assessed as inhibition of LPS-induced CCL5 production at 5 ug/ml treated 2 hrs before LPS challenge measured after 24 hrs by ELISA; format: functional; how it was run: as §3
U-937 [13] = assay: Antiinflammatory activity in human U937 cells assessed as inhibition of LPS-induced PGE2 production at 5 ug/ml treated 2 hrs before LPS challenge measured after 24 hrs; format: functional, cell-based
U-937 [14] = assay: Antiinflammatory activity in human U937 cells assessed as inhibition of IL1-beta production at 5 ug/ml after 24 hrs by ELISA; format: functional, cell-based; how it was run: as §3
U-937 [15] = assay: Antiinflammatory activity in human U937 cells assessed as inhibition of IL-8 production at 5 ug/ml after 24 hrs by ELISA; format: functional, cell-based; how it was run: as §3
U-937 [16] = assay: Antiinflammatory activity in human U937 cells assessed as inhibition of TNFalpha production at 5 ug/ml after 24 hrs by ELISA; format: functional, cell-based; how it was run: as §3
U-937 [17] = assay: Antiinflammatory activity in human U937 cells assessed as inhibition of IL-6 production at 5 ug/ml after 24 hrs by ELISA; format: functional, cell-based; how it was run: as §3
U-937 [18] = assay: Antiinflammatory activity in human U937 cells assessed as inhibition of CCL5 production at 5 ug/ml after 24 hrs by ELISA; format: functional, cell-based; how it was run: as §3
U-937 [19] = assay: Antiinflammatory activity in human U937 cells assessed as inhibition of PGE2 production at 5 ug/ml after 24 hrs; format: functional, cell-based
U-937 [20] = assay: Antiinflammatory activity in human U937 cells assessed as inhibition of LPS-induced MMP9 production at 1 ug/ml treated 2 hrs before LPS challenge measured after 24 hrs by ELISA; format: functional, cell-based; how it was run: as §3
U-937 [21] = assay: Antiinflammatory activity in human U937 cells assessed as inhibition of LPS-induced MMP9 production at 5 ug/ml treated 2 hrs before LPS challenge measured after 24 hrs by ELISA; format: functional, cell-based; how it was run: as §3
U-937 [22] = assay: Antiinflammatory activity in human U937 cells assessed as inhibition of LPS-induced NF-kappaB p65 activation at 5 ug/ml treated 1 hrs before LPS challenge measured after 1 hr; format: functional, cell-based
How it was run: (§4)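 PMA-differentiated U937 macrophages given compound at 5 µg/mL for 1 h, then A. actinomycetemcomitans LPS at 1 µg/mL for 1 h, 37 °C 5% CO2. Whole-cell extracts adjusted to 1 mg/mL protein; NF-κB p65 and AP-1 activation measured by Trans-AM kits. Unstimulated and compound-free controls included; triplicate, three independent experiments.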

U-937 [23] = assay: Antiinflammatory activity in human U937 cells assessed as inhibition of LPS-induced AP-1 activation at 5 ug/ml treated 1 hrs before LPS challenge measured after 1 hr; format: functional, cell-based; how it was run: as §4
[24] = Cytotoxicity against human GMSM-K cells assessed as reduction of cell viability at up to 50 ug/ml after 2 hrs by MTT assay; format: cell-based
How it was run: (§5)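 MTT colorimetric viability assay on GMSM-K epithelial cells and PMA-differentiated U937 macrophages after 2 h exposure to compound at up to 50 µg/mL.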

U-937 [25] = assay: Cytotoxicity against human U937 cells assessed as reduction of cell viability at up to 50 ug/ml after 2 hrs by MTT assay; format: cell-based; details: u-937, 2 h; how it was run: as §5

SMILES: CC(C)=CCOc1ccc(C(=O)/C=C/c2ccc(O)cc2)c(O)c1
- Activity (Porphyromonas gingivalis [1]): Dose-dependent effect
- MBC (Porphyromonas gingivalis [1]; ATCC 33277, 24 h): 10 µg/mL (≈ 30.8 µM)
- MIC (Porphyromonas gingivalis [1]; ATCC 33277, 24 h): 5 µg/mL (≈ 15.4 µM)
- Activity (Fusobacterium nucleatum): Dose-dependent effect
- MBC (Fusobacterium nucleatum; ATCC 25586, 24 h): > 40 µg/mL
- MIC (Fusobacterium nucleatum; ATCC 25586, 24 h): 40 µg/mL (≈ 123 µM)
- Activity (Prevotella intermedia [2]): Dose-dependent effect
- MBC (Prevotella intermedia [2]; ATCC 25611, 24 h): 5 µg/mL (≈ 15.4 µM)
- MIC (Prevotella intermedia [2]; ATCC 25611, 24 h): 2.5 µg/mL (≈ 7.71 µM)
- Activity (Prevotella intermedia [3]): 45%
- inhibition (Porphyromonas gingivalis [4]): Dose-dependent effect
- inhibition (Porphyromonas gingivalis [5]): inactive
- inhibition at 1 µg/mL (Porphyromonas gingivalis [6]): 31%
- inhibition at 5 µg/mL (Porphyromonas gingivalis [7]): 36%
- inhibition at 5 µg/mL (U-937 [8]): 29%
- inhibition at 5 µg/mL (U-937 [9]): 38%
- inhibition at 5 µg/mL (U-937 [10]): 23%
- inhibition at 5 µg/mL (U-937 [11]): 50%
- inhibition at 5 µg/mL (U-937 [12]): 67%
- inhibition (U-937 [13]): Active
- inhibition (U-937 [14]): inactive
- inhibition (U-937 [15]): inactive
- inhibition (U-937 [16]): inactive
- inhibition (U-937 [17]): inactive
- inhibition (U-937 [18]): inactive
- inhibition (U-937 [19]): inactive
- inhibition (U-937 [20]): Active
- inhibition (U-937 [21]): Active
- inhibition (U-937 [22]): Active
- inhibition (U-937 [23]): Active
- Activity [24]: Non-toxic
- Activity (U-937 [25]): Non-toxic
